Assay results from ChEMBL document CHEMBL1123430, “Potential tumor- or organ-imaging agents. 26. Polyiodinated 2-substituted triacylglycerols as hepatographic agents” (J Med Chem, 1986).

The compounds below were run on Rattus norvegicus (assay: Percentage […]/CH3OH extract of the radiolabeled compound in rat plasma 5 minutes after iv administration). Conditions: not given.
Format: functional
Outline: (§1)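 Liver and plasma were taken at 5 or 30 min. Plasma was extracted by a modified Folch procedure, and liver was homogenized and extracted. Extracts were run on TLC in hexane/ethyl acetate (5:2) for esters or THF/hexane (1:1) for acids, with unlabeled compound as reference. Plates were cut into 1-cm strips and counted. Values are percent ± SEM, n = 3-5.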

**Q.** Which Activity does the source give for `CCCCCCCCCCCCCCCC(=O)OCC(COC(=O)CCCCCCCCCCCCCCC)OC(=O)C(CC)Cc1c(I)cc(I)c(N)c1I` (centres undefined) here?
**A.** 85.7%

The compounds below were run on Rattus norvegicus (assay: Distribution of radioactivity of radiolabeled compound in liver of female rats 30 minutes after intravenous administration). Conditions: in vivo, 0.5 h.
Format: ADME, organism-based

**Q.** For `CCCCCCCCCCCCCCCC(=O)OCC(COC(=O)CCCCCCCCCCCCCCC)OC(=O)C(CC)Cc1c(I)cc(I)c(N)c1I` (centres undefined), which Dose is on record?
**A.** 4.6%

The compounds below were run on Rattus norvegicus (assay: Percentage […]/CH3OH extract of the radiolabeled compound in rat liver 5 minutes after iv administration). Conditions: not given.
Format: functional
Outline: as §1

**Q.** `CCCCCCCCCCCCCCCC(=O)OCC(COC(=O)CCCCCCCCCCCCCCC)OC(=O)C(CC)Cc1c(I)cc(I)c(N)c1I` (centres undefined) was tested. Which Activity did it give?
**A.** 84.4%

The compounds below were run on Rattus norvegicus (assay: Percentage […]/CH3OH extract of the radiolabeled compound in rat plasma 30 minutes after iv administration). Conditions: not given.
Format: functional
Outline: as §1

**Q.** With `CCCCCCCCCCCCCCCC(=O)OCC(COC(=O)CCCCCCCCCCCCCCC)OC(=O)C(CC)Cc1c(I)cc(I)c(N)c1I` (centres undefined) as the compound, how does the Activity read?
**A.** 92.2%

These compounds were tested on Rattus norvegicus (assay: Polyacrylamide Gel Electrophoresis (PAGE) analysis of rat plasma 5 minutes after intravenous administration of radiolabeled compound (below albumin )). Conditions: not given.
Format: functional, organism-based
Outline: (§2)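 ¹²⁵I-labeled compound, radioiodinated by exchange in a pivalic acid melt, solubilized in normal saline with Tween 20 and given iv to adult female Sprague–Dawley rats (200–250 g), 5–30 μCi/animal, 3–4 rats per time point. Plasma was run on polyacrylamide gels. Gels were sectioned and gamma counted. Radioactivity per band (stacking gel, LDL, HDL, albumin, below albumin) is given as % of total applied; mean ± SEM, n = 3-5.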

**Q.** With `CCCCCCCCCCCCCCCC(=O)OCC(COC(=O)CCCCCCCCCCCCCCC)OC(=O)C(CC)Cc1c(I)cc(I)c(N)c1I` (centres undefined) as the compound, how does the Concentration read?
**A.** 3

Each compound was assayed on Rattus norvegicus (assay: Distribution of radioactivity of radiolabeled compound in heart of female rats 30 minutes after intravenous administration). Conditions: in vivo, 0.5 h.
Format: ADME, organism-based

**Q.** `CCCCCCCCCCCCCCCC(=O)OCC(COC(=O)CCCCCCCCCCCCCCC)OC(=O)C(CC)Cc1c(I)cc(I)c(N)c1I` (centres undefined) was tested. Which Dose did it give?
**A.** 1.92%

What follows are compounds tested on Rattus norvegicus (assay: Polyacrylamide Gel Electrophoresis (PAGE) analysis of rat plasma 30 min after intravenous administration of radiolabeled compound in low-density lipoprotein). Conditions: not given.
Format: functional, organism-based
Outline: (§3)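 Gels were sectioned and counted in a γ counter. Radioactivity in each band (stacking gel, LDL, HDL, albumin, below albumin) is expressed as a percentage of the total radioactivity applied to the gel, ± SEM, n = 3-5.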

**Q.** For `CCCCCCCCCCCCCCCC(=O)OCC(COC(=O)CCCCCCCCCCCCCCC)OC(=O)C(CC)Cc1c(I)cc(I)c(N)c1I` (centres undefined), which Concentration is on record?
**A.** 27.5

The compounds below were run on Rattus norvegicus (assay: Polyacrylamide Gel Electrophoresis (PAGE) analysis of rat plasma 30 minutes after intravenous administration of radiolabeled compound concentration of stacking gel). Conditions: not given.
Format: functional, organism-based
Outline: as §3

**Q.** With `CCCCCCCCCCCCCCCC(=O)OCC(COC(=O)CCCCCCCCCCCCCCC)OC(=O)C(CC)Cc1c(I)cc(I)c(N)c1I` (centres undefined) as the compound, how does the Concentration read?
**A.** 7.1

Each compound was assayed on Rattus norvegicus (assay: Distribution of radioactivity of radiolabeled compound in blood of female rats 5 minutes after intravenous administration). Conditions: in vivo.
Format: ADME, organism-based

**Q.** With `CCCCCCCCCCCCCCCC(=O)OCC(COC(=O)CCCCCCCCCCCCCCC)OC(=O)C(CC)Cc1c(I)cc(I)c(N)c1I` (centres undefined) as the compound, how does the Dose read?
**A.** 6.04%

These compounds were tested on Rattus norvegicus (assay: Distribution of radioactivity of radiolabeled compound in lung of female rats 30 minutes after intravenous administration). Conditions: in vivo, 0.5 h.
Format: ADME, organism-based

**Q.** How did the Dose turn out when `CCCCCCCCCCCCCCCC(=O)OCC(COC(=O)CCCCCCCCCCCCCCC)OC(=O)C(CC)Cc1c(I)cc(I)c(N)c1I` (centres undefined) was run?
**A.** 0.97%

These compounds were tested on Rattus norvegicus (assay: Distribution of radioactivity of radiolabeled compound in blood of female rats 30 minutes after intravenous administration). Conditions: in vivo, 0.5 h.
Format: ADME, organism-based

**Q.** How did the Dose turn out when `CCCCCCCCCCCCCCCC(=O)OCC(COC(=O)CCCCCCCCCCCCCCC)OC(=O)C(CC)Cc1c(I)cc(I)c(N)c1I` (centres undefined) was run?
**A.** 3.73%

Each compound was assayed on Rattus norvegicus (assay: Distribution of radioactivity of radiolabeled compound in kidney of female rats 5 minutes after intravenous administration). Conditions: in vivo.
Format: ADME, organism-based

**Q.** Which Dose does the source give for `CCCCCCCCCCCCCCCC(=O)OCC(COC(=O)CCCCCCCCCCCCCCC)OC(=O)C(CC)Cc1c(I)cc(I)c(N)c1I` (centres undefined) here?
**A.** 0.65%

The compounds below were run on Rattus norvegicus (assay: Polyacrylamide Gel Electrophoresis (PAGE) analysis of rat plasma 5 minutes after intravenous administration of radiolabeled compound in stacking gel). Conditions: not given.
Format: functional, organism-based
Outline: as §2

**Q.** For `CCCCCCCCCCCCCCCC(=O)OCC(COC(=O)CCCCCCCCCCCCCCC)OC(=O)C(CC)Cc1c(I)cc(I)c(N)c1I` (centres undefined), which Concentration is on record?
**A.** 4.6%

Each compound was assayed on Rattus norvegicus (assay: Percentage […]/CH3OH extract of the radiolabeled compound in rat liver 30 minutes after iv administration). Conditions: not given.
Format: functional
Outline: as §1

**Q.** Which Activity does the source give for `CCCCCCCCCCCCCCCC(=O)OCC(COC(=O)CCCCCCCCCCCCCCC)OC(=O)C(CC)Cc1c(I)cc(I)c(N)c1I` (centres undefined) here?
**A.** 79.7%

What follows are compounds tested on Rattus norvegicus (assay: Polyacrylamide Gel Electrophoresis (PAGE) analysis of rat plasma 30 min after intravenous administration of radiolabeled compound in albumin). Conditions: not given.
Format: functional, organism-based
Outline: as §3

**Q.** `CCCCCCCCCCCCCCCC(=O)OCC(COC(=O)CCCCCCCCCCCCCCC)OC(=O)C(CC)Cc1c(I)cc(I)c(N)c1I` (centres undefined) was tested. Which Concentration did it give?
**A.** 5.4

Each compound was assayed on Rattus norvegicus (assay: Polyacrylamide Gel Electrophoresis (PAGE) analysis of rat plasma 30 min after intravenous administration of radiolabeled compound at concentration of high density). Conditions: not given.
Format: functional, organism-based
Outline: as §3

**Q.** With `CCCCCCCCCCCCCCCC(=O)OCC(COC(=O)CCCCCCCCCCCCCCC)OC(=O)C(CC)Cc1c(I)cc(I)c(N)c1I` (centres undefined) as the compound, how does the Concentration read?
**A.** 54.1

Each compound was assayed on Rattus norvegicus (assay: Distribution of radioactivity of radiolabeled compound in liver of female rats 5 minutes after intravenous administration). Conditions: in vivo.
Format: ADME, organism-based

**Q.** `CCCCCCCCCCCCCCCC(=O)OCC(COC(=O)CCCCCCCCCCCCCCC)OC(=O)C(CC)Cc1c(I)cc(I)c(N)c1I` (centres undefined) was tested. Which Dose did it give?
**A.** 2.16%

What follows are compounds tested on Rattus norvegicus (assay: Polyacrylamide Gel Electrophoresis (PAGE) analysis of rat plasma 5 min after intravenous administration of radiolabeled compound in low-density lipoprotein). Conditions: not given.
Format: functional, organism-based
Outline: as §2

**Q.** For `CCCCCCCCCCCCCCCC(=O)OCC(COC(=O)CCCCCCCCCCCCCCC)OC(=O)C(CC)Cc1c(I)cc(I)c(N)c1I` (centres undefined), which Concentration is on record?
**A.** 35.1

What follows are compounds tested on Rattus norvegicus (assay: Polyacrylamide Gel Electrophoresis (PAGE) analysis of rat plasma 5 minutes after intravenous administration of radiolabeled compound in high density lipoprotein). Conditions: not given.
Format: functional, organism-based
Outline: as §2

**Q.** Which Concentration does the source give for `CCCCCCCCCCCCCCCC(=O)OCC(COC(=O)CCCCCCCCCCCCCCC)OC(=O)C(CC)Cc1c(I)cc(I)c(N)c1I` (centres undefined) here?
**A.** 52.6

Each compound was assayed on Rattus norvegicus (assay: Distribution of radioactivity of radiolabeled compound in lung of female rats 5 minutes after intravenous administration). Conditions: in vivo.
Format: ADME, organism-based

**Q.** Which Dose does the source give for `CCCCCCCCCCCCCCCC(=O)OCC(COC(=O)CCCCCCCCCCCCCCC)OC(=O)C(CC)Cc1c(I)cc(I)c(N)c1I` (centres undefined) here?
**A.** 1.15%

What follows are compounds tested on Rattus norvegicus (assay: Distribution of radioactivity of radiolabeled compound in kidney of female rats 30 minutes after intravenous administration). Conditions: in vivo, 0.5 h.
Format: ADME, organism-based

**Q.** Which Dose does the source give for `CCCCCCCCCCCCCCCC(=O)OCC(COC(=O)CCCCCCCCCCCCCCC)OC(=O)C(CC)Cc1c(I)cc(I)c(N)c1I` (centres undefined) here?
**A.** 0.65%

These compounds were tested on Rattus norvegicus (assay: Distribution of radioactivity of radiolabeled compound in heart of female rats 5 minutes after intravenous administration). Conditions: in vivo.
Format: ADME, organism-based

**Q.** With `CCCCCCCCCCCCCCCC(=O)OCC(COC(=O)CCCCCCCCCCCCCCC)OC(=O)C(CC)Cc1c(I)cc(I)c(N)c1I` (centres undefined) as the compound, how does the Dose read?
**A.** 0.6%

Each compound was assayed on Rattus norvegicus (assay: Polyacrylamide Gel Electrophoresis (PAGE) analysis of rat plasma 5 minutes after intravenous administration of radiolabeled compound (below albumin)). Conditions: not given.
Format: functional, organism-based
Outline: as §2

**Q.** Which Concentration does the source give for `CCCCCCCCCCCCCCCC(=O)OCC(COC(=O)CCCCCCCCCCCCCCC)OC(=O)C(CC)Cc1c(I)cc(I)c(N)c1I` (centres undefined) here?
**A.** 3

Each compound was assayed on Rattus norvegicus (assay: Polyacrylamide Gel Electrophoresis (PAGE) analysis of rat plasma 5 min after intravenous administration of radiolabeled compound in albumin). Conditions: not given.
Format: functional, organism-based
Outline: as §3

**Q.** With `CCCCCCCCCCCCCCCC(=O)OCC(COC(=O)CCCCCCCCCCCCCCC)OC(=O)C(CC)Cc1c(I)cc(I)c(N)c1I` (centres undefined) as the compound, how does the Concentration read?
**A.** 4.4
